Data published in ChEMBL document CHEMBL3244044, “Synthesis and antitumor activity of halogen-substituted 4-(3,3-dimethyl-1-triazeno)quinolines” (J Med Chem, 1978).

Assays:
P388 [1] = test: Antitumor activity against mouse P388 cells allografted mouse assessed as host survival at 30 mg/kg, ip qd for 9 days relative to control; assay type: functional; conditions: route intraperitoneal
How it was run: (§1)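 NCI protocol: groups of five to ten mice inoculated ip with approximately 10^6 P-388 or L1210 cells. Drug given over a range of dose levels starting 24 h after implantation, once daily for 9 consecutive days. Survival expressed as %T/C = (average survival of treated)/(average survival of control) × 100.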

P388 [2] = test: Antitumor activity against mouse P388 cells allografted mouse assessed as host survival at 40 mg/kg, ip qd for 9 days relative to control; assay type: functional; conditions: route intraperitoneal; how it was run: as §1
P388 [3] = test: Antitumor activity against mouse P388 cells allografted mouse assessed as host survival at 20 mg/kg, ip qd for 9 days relative to control; assay type: functional; conditions: route intraperitoneal; how it was run: as §1
Mus musculus [4] = test: Toxicity in mouse P388 cells allografted mouse at 20 mg/kg, ip qd for 9 days; assay type: organism-based; set-up: dose 20 mg/kg, route intraperitoneal; conditions: in vivo, 216 h
How it was run: (§2)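 NCI protocol. Groups of five to ten mice were inoculated intraperitoneally with about 10^6 tumor cells. Drug was given ip once daily for 9 consecutive days, starting 24 h after tumor implantation, over a range of dose levels. Toxicity was read as the average body weight change at the end of drug treatment.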

L1210 [5] = test: Antitumor activity against mouse L1210 cells allografted mouse assessed as host survival at 30 mg/kg, ip qd for 9 days relative to control; assay type: functional; conditions: route intraperitoneal; how it was run: as §1
P388 [6] = test: Antitumor activity against mouse P388 cells allografted mouse assessed as host survival at 50 mg/kg, ip qd for 9 days relative to control; assay type: functional; conditions: route intraperitoneal; how it was run: as §1
Mus musculus [7] = test: Toxicity in mouse P388 cells allografted mouse at 50 mg/kg, ip qd for 9 days; assay type: organism-based; set-up: dose 50 mg/kg, route intraperitoneal; conditions: in vivo, 216 h; how it was run: as §2
Mus musculus [8] = test: Toxicity in mouse L1210 cells allografted mouse at 30 mg/kg, ip qd for 9 days; assay type: organism-based; set-up: dose 30 mg/kg, route intraperitoneal; conditions: in vivo, 216 h
How it was run: (§3)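 Groups of five to ten mice were inoculated ip with about 10^6 L1210 cells and dosed once daily for 9 consecutive days beginning 24 h post-implantation. Toxicity was taken as the average body weight change at the end of drug treatment.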

L1210 [9] = test: Antitumor activity against mouse L1210 cells allografted mouse assessed as host survival at 40 mg/kg, ip qd for 9 days relative to control; assay type: functional; conditions: route intraperitoneal; how it was run: as §1
Mus musculus [10] = test: Toxicity in mouse P388 cells allografted mouse at 40 mg/kg, ip qd for 9 days; assay type: organism-based; set-up: dose 40 mg/kg, route intraperitoneal; conditions: in vivo, 216 h; how it was run: as §2
[11] = Binding affinity to synthetic melanin at 5.8 mg/100 mL after 15 mins by UV-spectroscopic analysis; assay type: physicochemical; conditions: 0.25 h
How it was run: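 Synthetic melanin was made from DL-Dopa with tyrosinase in 0.1 M phosphate pH 6.6 at 37 °C for 4 h. Melanin suspension (1.1 mg dry weight) was mixed with phosphate buffer (0.05 M, pH 6.4, 5% Me2SO), water, and 1 mL of drug solution (5.8 mg/100 mL). The mixture was shaken 15 min at room temperature and filtered. Unbound drug in the filtrate was measured by UV against a drug-free blank.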

Mus musculus [12] = test: Toxicity in mouse L1210 cells allografted mouse at 40 mg/kg, ip qd for 9 days; assay type: organism-based; set-up: dose 40 mg/kg, route intraperitoneal; conditions: in vivo, 216 h; how it was run: as §3
Mus musculus [13] = test: Toxicity in mouse P388 cells allografted mouse at 30 mg/kg, ip qd for 9 days; assay type: organism-based; set-up: dose 30 mg/kg, route intraperitoneal; conditions: in vivo, 216 h; how it was run: as §2
B16 [14] = test: Antitumor activity against mouse B16 cells allografted mouse assessed as host survival at 40 mg/kg, ip qd for 9 days relative to control; assay type: functional; conditions: route intraperitoneal
How it was run: (§4)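 B16 melanoma-bearing mice given drug ip once daily for 9 days, starting 24 h after tumor implantation. Read-out is average survival in days, expressed as %T/C = (average survival of treated mice)/(average survival of control mice) × 100.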

Mus musculus [15] = test: Toxicity in mouse B16 cells allografted mouse at 40 mg/kg, ip qd for 9 days; assay type: organism-based; set-up: dose 40 mg/kg, route intraperitoneal; conditions: in vivo, 216 h
How it was run: (§5)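 Mice bearing B16 melanoma, dosed ip once daily for 9 days from 24 h after tumor implantation. Toxicity is recorded as the average body weight change at the end of drug treatment.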

Mus musculus [16] = test: Toxicity in mouse B16 cells allografted mouse at 24 mg/kg, ip qd for 9 days; assay type: organism-based; set-up: dose 24 mg/kg, route intraperitoneal; conditions: in vivo, 216 h; how it was run: as §5
B16 [17] = test: Antitumor activity against mouse B16 cells allografted mouse assessed as host survival at 66.7 mg/kg, ip qd for 9 days relative to control; assay type: functional; conditions: route intraperitoneal; how it was run: as §4
Mus musculus [18] = test: Toxicity in mouse B16 cells allografted mouse at 66.7 mg/kg, ip qd for 9 days; assay type: organism-based; set-up: dose 66.7 mg/kg, route intraperitoneal; conditions: in vivo, 216 h; how it was run: as §5
B16 [19] = test: Antitumor activity against mouse B16 cells allografted mouse assessed as host survival at 24 mg/kg, ip qd for 9 days relative to control; assay type: functional; conditions: route intraperitoneal; how it was run: as §4
P388 [20] = test: Antitumor activity against mouse P388 cells allografted mouse assessed as host survival at 10 mg/kg, ip qd for 9 days relative to control; assay type: functional; conditions: route intraperitoneal; how it was run: as §1
L1210 [21] = test: Antitumor activity against mouse L1210 cells allografted mouse assessed as host survival at 20 mg/kg, ip qd for 9 days relative to control; assay type: functional; conditions: route intraperitoneal; how it was run: as §1
Mus musculus [22] = test: Toxicity in mouse P388 cells allografted mouse at 10 mg/kg, ip qd for 9 days; assay type: organism-based; set-up: dose 10 mg/kg, route intraperitoneal; conditions: in vivo, 216 h; how it was run: as §2
Mus musculus [23] = test: Toxicity in mouse L1210 cells allografted mouse at 20 mg/kg, ip qd for 9 days; assay type: organism-based; set-up: dose 20 mg/kg, route intraperitoneal; conditions: in vivo, 216 h; how it was run: as §3

Structure (SMILES) | T/C (P388 [1]) [%] | T/C (P388 [2]) [%] | T/C (P388 [3]) [%] | Activity (Mus musculus [4]) [%] | T/C (L1210 [5]) [%] | T/C (P388 [6]) [%] | Activity (Mus musculus [7]) [%] | Activity (Mus musculus [8]) [%] | T/C (L1210 [9]) [%] | Activity (Mus musculus [10]) [%] | Activity [11] [%] | Activity (Mus musculus [12]) [%] | Activity (Mus musculus [13]) [%] | T/C (L1210 [21]) [%] | Activity (Mus musculus [23]) [%] | other results
CN(C)/N=N\c1ccnc2ccc(Br)cc12 | 127 | 111 | 123 | 18 | 150 | 131 | -8.9 | -1 | 154 | -3.5 | 55.3 | -5.8 | – | – | – | –
CN(C)/N=N\c1ccnc2cc(Br)ccc12 | 133 | 133 | – | – | 129 | 125 | -15.1 | 10 | 141 | -8.9 | 57.3 | -2.8 | -2.4 | – | – | –
CN(C)/N=N\c1ccnc2c(Br)cccc12 | 113 | 125 | 109 | 16 | 137 | 117 | -5 | 6.1 | 144 | -3.3 | 48.1 | -5.9 | 4.8 | – | – | Survival (B16 [14]): 19 days; T/C (B16 [14]): 90%; Activity (Mus musculus [15]): -3%; Activity (Mus musculus [16]): -1.1%; Survival (B16 [17]): 21.3 days; T/C (B16 [17]): 101%; Activity (Mus musculus [18]): -3.7%; Survival (B16 [19]): 20.3 days; T/C (B16 [19]): 97%
CN(C)/N=N\c1ccnc2ccc(Cl)cc12 | 137 | – | 139 | 0.8 | 156 | – | – | -10 | – | – | 41 | – | -12.9 | 146 | 1 | T/C (P388 [20]): 129%; Activity (Mus musculus [22]): -3.1%
CN(C)/N=N\c1ccnc2cc(Cl)ccc12 | 137 | 119 | – | – | 152 | – | – | -1 | – | -22.6 | 48 | – | -16.3 | 154 | 5.1 | –
